Assay results gathered from unrelated publications.
Lines come from different studies, so protocols differ.
Target: Phosphatidylinositol 4-phosphate 3-kinase C2 domain-containing subunit alpha (PIK3C2A, Homo sapiens, UniProt O00443)
Mode: inhibitor

| SMILES | observed | method | tested at | quantity | result |
| --- | --- | --- | --- | --- | --- |
| CC(C)CCn1c(SCC(=O)Nc2ccccc2C(F)(F)F)nc2nccnc2c1=O | enzyme activity | – | 10 µM | inhibition | 84% |
| Cc1cc(NC(=O)c2cccc3cc(-c4cccc5[nH]nc(N)c45)ccc23)ccc1F | enzyme activity | – | 0.1 µM | activity vs control | 108% |
| C=CC(=O)Nc1cc(Nc2nccc(Nc3cc(Cl)c(F)cc3C(C)(C)O)n2)c(OC)cc1N1CC[C@@H](N(C)C)C1 | enzyme activity | – | 1 µM | inhibition | -2% |
| Cc1ccc(C(=O)NCc2ccsc2)cc1C#Cc1cn(C(C)C)c2ncnc(N)c12 | enzyme activity | – | 1 µM | activity vs control | 98% |
| CN1CC(Oc2cnc(C#N)cc2-c2ccn3nc(NC(=O)C4CC4)cc3c2)C1 | enzyme activity | – | 1 µM | inhibition | -4% |
| Cc1ccc(NC(=O)c2ccc(C)c(C(F)(F)F)c2)cc1C#Cc1nn(C2CCC(O)CC2)c2ncnc(N)c12 (stereo not drawn) | cell-free assay | – | 10 µM | remaining signal | 92% |
| Cc1cnc(NC2CCOCC2)nc1-n1cnc(C(=O)NC(CN)c2cc(F)cc(Cl)c2)c1 (stereo not drawn) | enzyme activity | radiometric | 1 µM | remaining activity | 100% |
| O=C(CSc1nc2nccnc2c(=O)n1CCc1ccccc1)Nc1ccccc1 | enzyme activity | – | 10 µM | inhibition | 93% |
| COc1cc(Cl)c(C(=O)N[C@@H](CN[C@H]2CC[C@@H](N)CC2)Cc2ccc(C#N)cc2)cc1-c1ccc(CN[C@H](C)c2ccc(C)cc2)o1 | enzyme activity | – | 1 µM | remaining activity | 93% |
